Common to all, as to assay type: functional, cell-based
Experiment [1] can be described thus: Cytotoxicity against human HeLa cells assessed as growth inhibition after 48 hrs by SRB assay.
Experiment [2] can be described thus: Cytotoxicity against human A549 cells assessed as growth inhibition after 48 hrs by SRB assay. Particulars: A549, 48 h. For orientation: In SRB staining, fixed cells bind dye roughly in proportion to their protein.
A short description of experiment [3]: Cytotoxicity against human HL60 cells assessed as growth inhibition after 48 hrs by SRB assay. Particulars: HL-60, 48 h.
A short description of experiment [4]: Cytotoxicity against human K562 cells assessed as growth inhibition after 48 hrs by SRB assay. The settings on record: K562, 48 h.
Experiment [5] has as its system HepG2. The experiment is described as follows: Lipid lowering activity in human HepG2 cells assessed as decrease in total cholesterol level at 10 uM treated 12 hrs post oleic acid addition measured 6 hrs post dose. An outline of the steps: (§1)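 HepG2 cells (ATCC origin) grown in DMEM with 10% FBS and penicillin/streptomycin to 70–80% confluence. They were loaded with 100 μM oleic acid in DMEM for 12 h, then exposed for 6 h to 10 μM compound, lovastatin as positive control, or oleic acid alone. Read-outs were Oil-Red O staining (n = 8) or TC/TG determination (n = 3). Each experiment was repeated at least three times; means ± SEM.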

The test system of experiment [6] is HepG2. The experiment can be described thus: Lipid lowering activity in human HepG2 cells assessed as decrease in oleic acid elicited lipid accumulation at 10 uM treated 12 hrs post oleic acid addition measured 6 hrs post dose by oil-red O staining method. Put shortly: as §1
For experiment [7], the system named is HepG2. The experiment is described as follows: Lipid lowering activity in human HepG2 cells assessed as decrease in triglyceride level at 10 uM treated 12 hrs post oleic acid addition measured 6 hrs post dose. An outline of the steps: as §1

Active and inactive are the calls of the source. No cut-off for these calls is given here.

As to `CC(C)CC(=O)NC(=O)c1c[nH]c([C@@H](O)c2ccccc2)cc1=O`, the IC50 in experiment [1], in experiment [2], in experiment [3] and in experiment [4] was greater than 50 µM in each case.

As to `NC(=O)c1c[nH]c([C@@H](O)c2ccccc2)cc1=O`, the IC50 in experiment [1], in experiment [2], in experiment [3] and in experiment [4] was greater than 50 µM throughout. The outcome with HepG2 [5], with HepG2 [6] and with HepG2 [7] was Active.

Consider `CC(C)CC(=O)NC(=O)c1cn(CCO)c([C@@H](O)c2ccccc2)cc1=O`, for which the IC50 in experiment [1], in experiment [2], in experiment [3] and in experiment [4] was greater than 50 µM throughout.

For the compound `COC(=O)c1c[nH]c([C@@H](O)c2ccccc2)cc1=O`, the IC50 in experiment [1], in experiment [2], in experiment [3] and in experiment [4] was greater than 50 µM each time. Also, the outcome with HepG2 [5], in the experiment on HepG2 [6] and in the experiment on HepG2 [7] was Active.

Regarding `CC(=O)O[C@@H](c1ccccc1)c1cc(=O)c(C(N)=O)cn1CCO`, the IC50 in experiment [1], in experiment [2], in experiment [3] and in experiment [4] was greater than 50 µM each time. Moreover, the outcome in the experiment on HepG2 [5], in the experiment on HepG2 [6] and in the experiment with HepG2 [7] was Active.

In the case of `NC(=O)c1cn(CCO)c([C@@H](O)c2ccccc2)cc1=O`, the half-maximal inhibitory concentration (IC50) in experiment [1], in experiment [2], in experiment [3] and in experiment [4] was greater than 50 µM each time.

In the case of `CC(=O)O[C@@H](c1ccccc1)c1cc(=O)c(C(=O)NC(=O)CC(C)C)cn1CCO`, the IC50 in experiment [1], in experiment [2], in experiment [3] and in experiment [4] was greater than 50 µM in each case. The outcome with HepG2 [5], with HepG2 [6] and with HepG2 [7] was Active.

(Values after ChEMBL document CHEMBL3861970, “Penipyridones A-F, Pyridone Alkaloids from Penicillium funiculosum” (J Nat Prod, 2016).)
